Activity calls are given as the source filed them. The calls are words filed in the database; no cut-off is given here.
Legend:
Peritoneal macrophage [1] = experiment: Anti-inflammatory activity in ICR mouse peritoneal macrophages assessed inhibition of LPS-induced TNF-alpha production at 10 uM preincubated for 30 to 60 mins followed by LPS stimulation measured after 24 hrs by ELISA; type: functional, cell-based
Summary of the method: (§1)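 Primary peritoneal macrophages from thioglycollate-elicited ICR mice (3 mL i.p.), collected by PBS lavage and cultured in RPMI-1640 at 37 °C, 5% CO2. Plated at 4*10⁵ cells/well and grown 24 h. Pretreated with compound (30–60 min; screen at 10, dose-response 0.5–10), then LPS for 24 h. TNF-α in the conditioned medium measured by ELISA and expressed relative to LPS alone; DMSO as vehicle.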

Mus musculus [2] = experiment: Anti-inflammatory activity in LPS-induced C57BL/6 mouse model of acute lung injury assessed as inhibition of TNF-alpha levels in plasma at 20 mg/kg, ip pretreated for 30 mins followed by LPS challenge measured after 6 hrs by ELISA; type: functional, organism-based; settings: C57/BL6
Summary of the method: (§2)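 ALI model in male C57BL/6 mice: i.p. pretreatment 30 min before intratracheal LPS (5 mg/kg), euthanasia at 6 h. BALF spun at 1000 rpm for 10 min and the supernatant kept; plasma also collected. IL-6 and TNF-α measured by ELISA as pg/ml, mean ± SEM, n = 7.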

Mus musculus [3] = experiment: Anti-inflammatory activity in LPS-induced C57BL/6 mouse model of acute lung injury assessed as inhibition of IL-6 levels in plasma at 20 mg/kg, ip pretreated for 30 mins followed by LPS challenge measured after 6 hrs by ELISA; type: functional, organism-based; settings: C57/BL6; summary of the method: as §2
Mus musculus [4] = experiment: Anti-inflammatory activity in LPS-induced C57BL/6 mouse model of acute lung injury assessed as inhibition of TNF-alpha levels in BALF at 20 mg/kg, ip pretreated for 30 mins followed by LPS challenge measured after 6 hrs by ELISA; type: functional, organism-based; settings: C57/BL6; summary of the method: as §2
Mus musculus [5] = experiment: Anti-inflammatory activity in LPS-induced C57BL/6 mouse model of acute lung injury assessed as inhibition of IL-6 levels in BALF at 20 mg/kg, ip pretreated for 30 mins followed by LPS challenge measured after 6 hrs by ELISA; type: functional, organism-based; settings: C57/BL6; summary of the method: as §2
Mus musculus [6] = experiment: Anti-inflammatory activity in LPS-induced C57BL/6 mouse model of acute lung injury assessed as inhibition of total cell count in BALF at 15 mg/kg, ip pretreated for 30 mins followed by LPS challenge measured after 6 hrs; type: functional, organism-based; settings: C57/BL6
Summary of the method: (§3)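 Male C57BL/6 mice (n = 7) received 15 mg/kg i.p. in 200 µL, or vehicle, 30 min before intratracheal LPS 5 mg/kg; euthanized at 6 h. Total BALF cells counted as counts/ml. Lung MPO activity determined from absorbance change at 460 nm after a 30 min reaction and reported as U/g.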

Peritoneal macrophage [7] = experiment: Anti-inflammatory activity in ICR mouse peritoneal macrophages assessed inhibition of LPS-induced TNF-alpha production preincubated for 30 to 60 mins followed by LPS stimulation measured after 24 hrs by ELISA; type: functional, cell-based; summary of the method: as §1
Mus musculus [8] = experiment: Anti-inflammatory activity in LPS-induced C57BL/6 mouse model of acute lung injury assessed as inhibition of myeloperoxidase activity in lung tissue at 15 mg/kg, ip pretreated for 30 mins followed by LPS challenge measured after 6 hrs by H2O2 substrate based assay; type: functional, organism-based; settings: C57/BL6; summary of the method: as §3
Peritoneal macrophage [9] = experiment: Anti-inflammatory activity in ICR mouse peritoneal macrophages assessed inhibition of LPS-induced TNF-alpha production at 10 uM preincubated for 30 to 60 mins followed by LPS stimulation measured after 24 hrs by ELISA relative to control; type: functional; summary of the method: as §1
[10] = molecular target: Toll-like receptor 4 (Homo sapiens) (UniProt O00206); experiment: Binding affinity to TLR4 (unknown origin) by SPR analysis
Chain of Toll-like receptor 4 (Homo sapiens) (O00206 whole entry): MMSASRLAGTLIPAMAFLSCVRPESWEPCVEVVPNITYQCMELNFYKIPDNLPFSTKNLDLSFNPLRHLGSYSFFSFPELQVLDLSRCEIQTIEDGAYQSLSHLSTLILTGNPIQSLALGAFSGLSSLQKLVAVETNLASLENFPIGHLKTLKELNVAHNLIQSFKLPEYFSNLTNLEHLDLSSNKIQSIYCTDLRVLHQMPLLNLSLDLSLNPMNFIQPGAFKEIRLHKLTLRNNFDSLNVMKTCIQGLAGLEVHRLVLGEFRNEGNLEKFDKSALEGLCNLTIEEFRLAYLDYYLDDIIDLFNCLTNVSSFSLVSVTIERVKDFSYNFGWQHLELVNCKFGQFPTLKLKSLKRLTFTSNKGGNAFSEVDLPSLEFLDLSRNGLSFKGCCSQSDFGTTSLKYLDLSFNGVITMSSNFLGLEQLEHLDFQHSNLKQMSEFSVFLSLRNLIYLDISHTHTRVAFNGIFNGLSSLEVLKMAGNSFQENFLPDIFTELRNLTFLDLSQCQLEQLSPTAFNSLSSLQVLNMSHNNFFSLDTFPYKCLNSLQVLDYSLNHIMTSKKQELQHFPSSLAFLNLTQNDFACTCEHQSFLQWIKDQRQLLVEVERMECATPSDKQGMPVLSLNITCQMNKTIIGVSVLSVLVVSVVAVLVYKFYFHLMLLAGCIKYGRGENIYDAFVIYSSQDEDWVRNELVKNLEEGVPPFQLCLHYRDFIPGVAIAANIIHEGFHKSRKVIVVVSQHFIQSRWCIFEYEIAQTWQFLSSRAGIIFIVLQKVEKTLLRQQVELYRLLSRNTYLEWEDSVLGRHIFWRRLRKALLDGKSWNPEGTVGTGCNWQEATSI
Summary of the method: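 SPR: TLR4 protein in acetate buffer immobilized after activation with 40 mM EDC/10 mM sNHS. Compound dilutions in PBS with 0.1% SDS, 0.05% Tween-20 and 5% DMSO; first channel used as reference. Association 120 s, dissociation 120 s, 25 °C; KD derived from binding kinetics.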

Mus musculus [11] = experiment: Anti-inflammatory activity in LPS-induced C57BL/6 mouse model of acute lung injury assessed as decrease in pulmonary congestion in lung tissue at 15 mg/kg, ip pretreated for 30 mins followed by LPS challenge measured after 6 hrs by hematoxylin and eosin staining-based light microscopic analysis; type: functional, organism-based; settings: C57/BL6
Mus musculus [12] = experiment: Anti-inflammatory activity in LPS-induced C57BL/6 mouse model of acute lung injury assessed as inhibition of TNF-alpha mRNA levels in lung tissue at 20 mg/kg, ip pretreated for 30 mins followed by LPS challenge measured after 6 hrs by RT-PCR analysis; type: functional, organism-based; settings: C57/BL6
Summary of the method: (§4)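 Male C57BL/6 mice given i.p. pretreatment 30 min before intratracheal LPS 5 mg/kg, lungs taken at 6 h. IL-6 and TNF-α mRNA in lung tissue normalized to β-actin and expressed relative to the LPS group.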

Mus musculus [13] = experiment: Anti-inflammatory activity in LPS-induced C57BL/6 mouse model of acute lung injury assessed as decrease in inflammatory infiltration in lung tissue at 15 mg/kg, ip pretreated for 30 mins followed by LPS challenge measured after 6 hrs by hematoxylin and eosin staining-based light microscopic analysis; type: functional, organism-based; settings: C57/BL6
Mus musculus [14] = experiment: Anti-inflammatory activity in LPS-induced C57BL/6 mouse model of acute lung injury assessed as decrease in lung tissue destruction at 15 mg/kg, ip pretreated for 30 mins followed by LPS challenge measured after 6 hrs by hematoxylin and eosin staining-based light microscopic analysis; type: functional, organism-based; settings: C57/BL6
Mus musculus [15] = experiment: Anti-inflammatory activity in LPS-induced C57BL/6 mouse model of acute lung injury assessed as decrease in CD68 production in lung tissue at 15 mg/kg, ip pretreated for 30 mins followed by LPS challenge measured after 6 hrs by immumohistochemical staining-based light microscopic analysis; type: functional, organism-based; settings: C57/BL6
Summary of the method: (§5)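 Male C57BL/6 mice, 18–22 g, n = 7 per group. Compound given i.p. 15 mg/kg in 200 µL, or vehicle, 30 min before intratracheal LPS 5 mg/kg; killed 6 h later. Paraffin lung sections, 5 µm, treated with H2O2, blocked in 5% BSA, then primary anti-CD68 or anti-TNF-α overnight at 4 °C. HRP secondary 2 h at 37 °C, DAB stain, light microscopy at 200×.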

Mus musculus [16] = experiment: Anti-inflammatory activity in LPS-induced C57BL/6 mouse model of acute lung injury assessed as decrease in interstitial edema in lung tissue at 15 mg/kg, ip pretreated for 30 mins followed by LPS challenge measured after 6 hrs by hematoxylin and eosin staining-based light microscopic analysis; type: functional, organism-based; settings: C57/BL6
Mus musculus [17] = experiment: Anti-inflammatory activity in LPS-induced C57BL/6 mouse model of acute lung injury assessed as inhibition of IL-6 mRNA levels in lung tissue at 20 mg/kg, ip pretreated for 30 mins followed by LPS challenge measured after 6 hrs by RT-PCR analysis; type: functional, organism-based; settings: C57/BL6; summary of the method: as §4
Mus musculus [18] = experiment: Anti-inflammatory activity in LPS-induced C57BL/6 mouse model of acute lung injury assessed as decrease in TNF-alpha production in lung tissue at 15 mg/kg, ip pretreated for 30 mins followed by LPS challenge measured after 6 hrs by immumohistochemical staining-based light microscopic analysis; type: functional, organism-based; settings: C57/BL6; summary of the method: as §5
Mus musculus [19] = experiment: Anti-inflammatory activity in LPS-induced C57BL/6 mouse model of acute lung injury assessed as decrease in thicken alveolar septa at 15 mg/kg, ip pretreated for 30 mins followed by LPS challenge measured after 6 hrs by hematoxylin and eosin staining-based light microscopic analysis; type: functional, organism-based; settings: C57/BL6

SMILES: COc1cc(/C=C/C(=O)NCCc2ccccc2)cc(OC)c1OC
- inhibition (Peritoneal macrophage [1]): Active

SMILES: COc1ccc(/C=C/C(=O)NCCc2ccccc2)c(OC)c1OC
- inhibition (Peritoneal macrophage [1]): inactive

SMILES: O=C(/C=C/c1ccc(O)cc1)NCCc1ccccc1
- inhibition (Peritoneal macrophage [1]): Active

SMILES: COc1cc(/C=C/C(=O)NCCc2ccccc2)ccc1OCc1ccccc1
- inhibition (Peritoneal macrophage [1]): Active

SMILES: COc1cc(COc2cc(/C=C/C(=O)NCCc3ccccc3)ccc2OC)cc(OC)c1
- inhibition (Peritoneal macrophage [1]): inactive

SMILES: Cc1ncsc1/C=C/C(=O)N[C@@H](Cc1ccc(O)cc1)C(=O)O
- inhibition (Peritoneal macrophage [1]): inactive

SMILES: O=C(/C=C/c1cccnc1)NCCc1ccccc1
- inhibition (Peritoneal macrophage [1]): Active

SMILES: O=C(/C=C/c1ccc(O)c(O)c1)OCCc1ccccc1 [CAFFEIC ACID PHENETHYL ESTER]
- inhibition (Mus musculus [2]): Active
- inhibition (Mus musculus [3]): Active
- inhibition (Mus musculus [4]): Active
- inhibition (Mus musculus [5]): Active
- inhibition (Mus musculus [6]): Active
- IC50 (Peritoneal macrophage [7]): 4.31 µM
- inhibition (Mus musculus [8]): Active

SMILES: COc1cc(/C=C/C(=O)NCCc2ccccc2)cc(Br)c1O
- inhibition (Peritoneal macrophage [1]): Active

SMILES: O=C(/C=C/c1ccc(C(F)(F)F)cc1)NCCc1ccccc1
- inhibition (Peritoneal macrophage [1]): inactive

SMILES: Cc1ncsc1/C=C/C(=O)NCCCCc1ccccc1
- inhibition (Peritoneal macrophage [1]): inactive

SMILES: Cc1ccc(/C=C/C(=O)NCCc2ccccc2)o1
- inhibition (Peritoneal macrophage [1]): Active

SMILES: O=C(/C=C/c1ccc2c(c1)OCO2)NCCc1ccccc1
- inhibition (Peritoneal macrophage [1]): Active

SMILES: COc1cc(OC)c(/C=C/C(=O)NCCc2ccccc2)c(OC)c1
- inhibition (Peritoneal macrophage [1]): inactive

SMILES: Cc1ncsc1/C=C/C(=O)NCCc1ccc(O)cc1
- inhibition (Peritoneal macrophage [1]): Active

SMILES: COc1ccc2cc(CCNC(=O)/C=C/c3scnc3C)[nH]c2c1
- inhibition (Peritoneal macrophage [1]): inactive

SMILES: Cc1ncsc1/C=C/C(=O)NCCc1ccccc1
- inhibition at 10 µM (Peritoneal macrophage [9]): 67.3%

SMILES: CCCCCCCNC(=O)/C=C/c1scnc1C
- inhibition (Peritoneal macrophage [1]): inactive

SMILES: CCCCCCCCNC(=O)/C=C/c1scnc1C
- inhibition (Peritoneal macrophage [1]): inactive

SMILES: COc1ccc(/C=C/C(=O)NCCc2ccccc2)cc1O
- inhibition (Peritoneal macrophage [1]): Active

SMILES: COc1ccc(/C=C/C(=O)NCCc2ccccc2)cc1OC
- inhibition (Peritoneal macrophage [1]): Active

SMILES: COc1cc(OC)c(OC)cc1/C=C/C(=O)NCCc1ccccc1
- inhibition (Peritoneal macrophage [1]): inactive

SMILES: COc1ccc(/C=C/C(=O)NCCc2ccccc2)cc1OCc1ccccc1
- inhibition (Peritoneal macrophage [1]): inactive

SMILES: Cc1ncsc1/C=C/C(=O)NCCc1ccc(O)c(O)c1
- inhibition (Peritoneal macrophage [1]): Active

SMILES: Cc1ccc(/C=C/C(=O)NCCc2ccccc2)s1
- inhibition (Peritoneal macrophage [1]): Active

SMILES: CCCCCCCCCNC(=O)/C=C/c1scnc1C
- inhibition (Peritoneal macrophage [1]): inactive

SMILES: COc1cccc(/C=C/C(=O)NCCc2ccccc2)c1OC
- inhibition (Peritoneal macrophage [1]): inactive

SMILES: Cc1ncsc1/C=C/C(=O)N[C@@H](Cc1ccccc1)C(=O)O
- inhibition (Peritoneal macrophage [1]): inactive

SMILES: COc1ccc(/C=C/C(=O)NCCc2ccccc2)cc1
- inhibition (Peritoneal macrophage [1]): Active

SMILES: Cc1ncsc1/C=C/C(=O)N[C@@H](Cc1ccccc1)C(=O)OC(C)(C)C
- inhibition at 10 µM (Peritoneal macrophage [9]): 68.7%

SMILES: CCCCCCCCCCNC(=O)/C=C/c1scnc1C
- inhibition (Peritoneal macrophage [1]): inactive

SMILES: Cc1ncsc1/C=C/C(=O)N1CCC(c2ccccc2)CC1
- inhibition (Peritoneal macrophage [1]): inactive

SMILES: Cc1ncsc1/C=C/C(=O)NCCc1cc2ccccc2[nH]1
- inhibition (Peritoneal macrophage [1]): inactive

SMILES: COc1cc(/C=C/C(=O)NCCc2ccccc2)ccc1O
- inhibition (Peritoneal macrophage [1]): Active

SMILES: C=CCOc1ccc(/C=C/C(=O)NCCc2ccccc2)cc1
- inhibition (Peritoneal macrophage [1]): Active

SMILES: Cc1ncsc1/C=C(\C#N)C(=O)NCCc1ccccc1
- inhibition (Peritoneal macrophage [1]): Active

SMILES: O=C(/C=C/c1ccc(N2CCOCC2)cc1)NCCc1ccccc1
- inhibition (Peritoneal macrophage [1]): Active

SMILES: Cc1ncsc1/C=C/C(=O)NCCCc1ccccc1
- inhibition (Peritoneal macrophage [1]): inactive

SMILES: O=C(/C=C/c1ccc([N+](=O)[O-])cc1)NCCc1ccccc1
- inhibition (Peritoneal macrophage [1]): inactive

SMILES: Cc1ncsc1/C=C/C(=O)N[C@@H](Cc1ccc(O)cc1)C(=O)OC(C)(C)C
- Activity [10]: inactive
- inhibition (Mus musculus [2]): Active
- Activity (Mus musculus [11]): Active
- inhibition (Mus musculus [3]): Active
- inhibition (Mus musculus [4]): Active
- inhibition (Mus musculus [12]): Active
- Activity (Mus musculus [13]): Active
- inhibition (Mus musculus [5]): Active
- Activity (Mus musculus [14]): Active
- Activity (Mus musculus [15]): Active
- Activity (Mus musculus [16]): Active
- inhibition (Mus musculus [17]): Active
- inhibition at 10 µM (Peritoneal macrophage [9]): 82.6%
- Activity (Mus musculus [18]): Active
- inhibition (Mus musculus [6]): Active
- Activity (Mus musculus [19]): Active
- IC50 (Peritoneal macrophage [7]): 2.05 µM
- inhibition (Peritoneal macrophage [7]): Dose-dependent effect
- inhibition (Mus musculus [8]): Active

SMILES: COc1cc(/C=C/C(=O)NCCc2ccccc2)ccc1OCc1ccc(C)cc1
- inhibition (Peritoneal macrophage [1]): Active

SMILES: CCOC(=O)[C@H](Cc1ccc(O)cc1)NC(=O)/C=C/c1scnc1C
- inhibition at 10 µM (Peritoneal macrophage [9]): 79.4%
- IC50 (Peritoneal macrophage [7]): 3.19 µM
- inhibition (Peritoneal macrophage [7]): Dose-dependent effect

SMILES: COc1ccc(/C=C/C(=O)NCCc2ccccc2)cc1OCc1ccc(C)cc1
- inhibition (Peritoneal macrophage [1]): inactive

Source: ChEMBL document CHEMBL4138215, “Discovery of caffeic acid phenethyl ester derivatives as novel myeloid differentiation protein 2 inhibitors for treatment of acute lung injury” (Eur J Med Chem, 2018)
